# Sampled rows, rich in hits. Any-hit rate of the full collection: about 4.6%.
# OX1R antag-1: blocks the human orexin 1 receptor. O43613. OX1R-expressing cells, FRET antagonist read-out. inhibition, % at 6.6 µM. hit rate 1.8% among 330,000. AID 485270; in the data active means inhibition mostly above about 38%, no sharp cut-off; inactive means mostly below about 40%
# Target sequence (O43613 whole entry, looked up): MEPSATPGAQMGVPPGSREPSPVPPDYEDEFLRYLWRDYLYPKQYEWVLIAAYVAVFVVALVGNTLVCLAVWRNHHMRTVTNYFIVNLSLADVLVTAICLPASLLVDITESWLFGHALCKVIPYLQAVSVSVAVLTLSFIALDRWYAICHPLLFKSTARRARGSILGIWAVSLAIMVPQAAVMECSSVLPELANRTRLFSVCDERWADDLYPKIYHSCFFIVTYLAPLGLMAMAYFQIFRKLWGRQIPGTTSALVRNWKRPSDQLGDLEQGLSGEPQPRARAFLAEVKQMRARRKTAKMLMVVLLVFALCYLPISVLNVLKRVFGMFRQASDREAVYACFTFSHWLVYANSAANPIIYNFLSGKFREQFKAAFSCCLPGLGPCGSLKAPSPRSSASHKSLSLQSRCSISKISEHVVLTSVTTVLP
# TAAR1 agonist: agonists of human TAAR1; hit rate 0.99% among 360,000; Q96RJ0; activation, % at 3 µM; CHO RD-HGA16 TAAR1, Fluo-8 calcium fluorescence; vehicle wells 0%, saturating PEA agonist 100%; AID 624467;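 active means activation above the mean activation of all test compounds in the run plus 3 SD, cut at about 38% in these data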
#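 Repeats: no replicates (n 1) | Material: CHO-derived RD-HGA16 cells with stable Gα16 and human TAAR1 | Technique: Kinetic Fluo-8 calcium fluorescence | Schedule: 17-24 h seeding, 75 min 37 °C dye, 30 min RT | Evaluation: % activation from peak over basal fluorescence ratio, DMSO-to-PEA scaled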
# TAAR1 antag: human TAAR1 antagonism; hit rate 1.5% among 360,000; AID 624466; inhibition, % at 3 µM; CHO RD-HGA16 TAAR1, Fluo-8 calcium fluorescence, antagonist;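 active means inhibition above a per-plate cutoff, the mean inhibition of test compounds on that plate plus 3 SD, cut at about 49% in these data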
#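 Assay system: RD-HGA16 CHO cells with stable hTAAR1 and Gα16 / Reagent: EC80 β-phenethylamine stimulus / Doses: 3 µM, single point / Timing: dye loading 75 min at 37 °C, then 30 min room temperature / Measured by: Fluo-8 intracellular calcium dye fluorescence, real-time kinetic reads / Controls: vehicle wells and EC80 agonist wells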
# CHO parental Ca: signal in parental CHO cells, OX1R antagonist counter-screen; parental CHO-K1, ATP-induced calcium, Fluo-8 fluorescence; inhibition, % at 5.6 µM; hit rate 0.63% among 330,000;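 active means inhibition above that plate's mean sample inhibition plus 3 SD, cut at about 26% in these data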
#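 Assay system: untransfected parental CHO cell line. Also added: ATP agonist challenge. Dosing: one dose, 5.6 µM nominal. Measured by: Fluo-8 fluorescence. Read-out: % inhibition. Benchmarks: ATP wells versus no-ATP DMSO wells. Repeats: no replicates.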
# OX1R antag-2: antagonists of human orexin 1 receptor; AID 434989; O43613; hit rate 0.43% among 330,000; CHO/OX1R cells, Fluo-8 calcium fluorescence, orexin A; inhibition, % at 5 µM;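 active means inhibition above its plate's threshold, mean inhibition of all tested compounds on the plate plus 3 SD, cut at about 37% in these data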
# GPR7 antagonist: antagonists of human GPR7 (neuropeptides B/W receptor 1) | GPR7-expressing cells, fluorescence antagonist assay | inhibition, % at 4.4 µM | hit rate 1.1% among 290,000; in the data active means inhibition above about 16%, passing the limit was not always enough;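 further: cells stimulated with the agonist NPW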
# TAAR1 ag confirm: confirmation of human TAAR1 agonists | shares compounds with TAAR1 agonist | CHO RD-HGA16 TAAR1, Fluo-8 calcium fluorescence; scaled: DMSO 0%, maximal phenethylamine 100% | activation, % at 3 µM | hit rate 82% among 2,400;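 active means activation above a cutoff set at the run's mean compound activation plus 3 SD, cut at about 39% in these data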
# Ga16 nonsel ag: nonselective agonism, TAAR1 counter-screen; shares compounds with TAAR1 agonist; CHO-Ga16 parental, Fluo-8 calcium fluorescence; normalized to maximal ATP response, DMSO zero; activation, % at 3 µM; hit rate 50% among 2,400; AID 651787;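 active means activation above the run cutoff, the mean activation over all tested wells plus 3 SD, cut at about 12% in these data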
# TAAR1 desensitize: TAAR1 response desensitization, agonist counter-screen. shares compounds with TAAR1 agonist. CHO RD-HGA16 hTAAR1, Fluo-8 calcium, beta-PEA response inhibition. inhibition, % at 3 µM. hit rate 46% among 2,400. AID 651951;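 active means inhibition above the run cutoff, the mean inhibition of all test compounds plus 3 SD, cut at about 49% in these data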;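 further: beta-PEA stimulus applied at its EC80; loss of beta-PEA calcium signal after compound pretreatment read as receptor desensitization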
# Ga16 nonsel ant: nonselective Ga16 antagonism, counter-screen; shares compounds with TAAR1 agonist; CHO-Ga16 ATP-induced calcium, Fluo-8 fluorescence; inhibition, % at 3 µM; hit rate 39% among 2,400; AID 651952;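 active means inhibition above the plate's mean compound inhibition plus 3 SD, computed per plate, cut at about 22% in these data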
# Hits are given with their value; – = inactive; · = not tested or not shown.
SMILES,OX1R antag-1,TAAR1 agonist,TAAR1 antag,CHO parental Ca,OX1R antag-2,GPR7 antagonist,TAAR1 ag confirm,Ga16 nonsel ag,TAAR1 desensitize,Ga16 nonsel ant
Cc1ccc2nc(C)cc(C(=O)Nc3nccs3)c2c1,–,–,–,–,–,–,·,·,·,·
O=C(O/N=C1\CCCc2ccccc21)c1cccs1,–,–,–,–,–,–,·,·,·,·
Cn1cc(C(=O)c2cccc(Cl)c2)cc1C#N,–,–,–,–,–,–,·,·,·,·
Nc1nonc1-n1nnc(C(=O)N/N=C/c2ccoc2)c1-c1ccccc1,–,85,–,–,–,–,53,46,–,–
NC(c1csc(NC(=O)c2cccc(OC(F)(F)F)c2)n1)c1ccccc1Cl (centres undefined),·,–,–,·,·,·,·,·,·,·
C[C@H](O)[C@@H]1C(=O)N2CCc3ccc(-c4ccccc4)cc3[C@@H]2C[C@@H]1N(C)C(=S)Nc1ccc(F)cc1,·,66,–,·,·,·,70,34,49,46
O=C(O)CCC(=O)OCC1CCCO1 (centres undefined),–,–,–,–,–,–,·,·,·,·
CCOC(=O)[C@H]1[C@H]2COc3ccc(Br)cc3[C@@H]2N2C(=O)c3cc(OC)c(OC)cc3NC(=O)[C@@]12C,–,76,–,–,–,·,101,44,–,–
CC(C)c1ccc(N2C(=O)[C@@H]3Cc4ccccc4CN3C2=O)cc1,–,83.8,81.7,45.2,–,–,76.5,46.0,64.1,46.9
Nc1nonc1-n1nnc(C(=O)N/N=C/c2ccco2)c1-c1ccccc1,–,100,–,–,–,–,72,47,–,–
Cc1ccc2nc(-c3ccccc3)cc(C(=O)N3CCc4ccccc4C3)c2c1,–,71.9,–,–,–,–,68.2,–,–,–
CC(=O)c1ccc(NC(=O)Nc2ccccc2)cc1,–,54,–,–,–,–,68,–,55,–
COc1cccc(C(=O)N[C@H](C(=O)N2CCC[C@H]2C(=O)NCCc2ccccc2Cl)C2CCCCC2)c1,·,52,55,·,·,·,79,–,86,–
CCCCNc1cnn(-c2ccccc2)c(=O)c1Cl,–,–,–,–,–,–,·,·,·,·
O=C(NCCCCc1ccccc1)c1cccc(NC(=O)c2ccccc2)c1,·,–,–,·,·,·,·,·,·,·
CC(NC(=O)[C@H](C)NC(=O)[C@@H]1CSC2c3ccccc3C(=O)N21)c1ccccc1 (some centres undefined),–,–,–,–,–,–,·,·,·,·
Cc1cccc(CCN2C(Nc3ccccc3)=NC[C@@H]2CC(C)C)c1,–,127,107,–,49,·,111,87,102,80
COc1ccc(OCC(=O)OCCN2C(=O)c3ccccc3C2=O)cc1,–,–,–,–,–,–,·,·,·,·
COc1ccccc1C(=O)NNC(=S)NC(=O)c1cccs1,–,106,–,–,–,–,103,77,–,38
Cc1ccc(NC(=O)COc2cccc3ccc(C)nc23)c(Br)c1,–,87,89,–,–,–,–,–,–,22
Cc1ccc(CNC(=O)c2ccc(Cl)cc2[N+](=O)[O-])cc1,–,–,–,–,–,–,·,·,·,·
O=C(CN1C(=O)c2ccc([N+](=O)[O-])cc2C1=O)Nc1nccs1,–,–,–,–,–,–,·,·,·,·
O=C(Nc1ccncc1)Nc1cccc(Cl)c1,–,59,–,–,–,–,86,16,52,–
CCOc1ccc(-c2c(C(=O)N/N=C(\C)c3ccco3)nnn2-c2nonc2N)cc1,–,115.0,–,–,–,–,101.3,66.6,–,–
O=C(Nc1ccc2ccccc2c1)c1cnccn1,–,–,–,–,–,–,·,·,·,·
SMILES,OX1R antag-1,TAAR1 agonist,TAAR1 antag,CHO parental Ca,OX1R antag-2,GPR7 antagonist,TAAR1 ag confirm,Ga16 nonsel ag,TAAR1 desensitize,Ga16 nonsel ant
COc1ccc2cc(CN(CCc3ccccc3)Cc3nnnn3CC3CCCO3)c(=O)[nH]c2c1 (centres undefined),–,92.3,56.9,–,–,–,77.6,–,75.1,–
CCOC(=O)C(=CNc1cscc1S(=O)(=O)C(C)C)C(=O)OCC,–,–,–,–,–,–,·,·,·,·
COc1ccc(/C=C/C(=O)NC(=S)NNC(=O)c2cccs2)cc1,–,100,73,–,–,–,69,51,50,41
COc1ccc(/C=C2\Oc3cc(OCC(=O)N4CCC[C@H]4C(=O)O)ccc3C2=O)c(OC)c1OC,–,–,–,–,–,–,·,·,·,·
CSc1ncccc1C(=O)OCC(=O)Nc1ccc2c(c1)CCC2,–,–,–,–,–,·,·,·,·,·
Nc1c(C(=O)Nc2ccccc2)nnn1-c1ccc2c(c1)OCCO2,–,–,–,–,–,–,·,·,·,·
O=C(Nc1ccccc1F)c1cc(-c2ccco2)nc2ccccc12,–,–,–,–,–,·,·,·,·,·
COc1ccc(-c2cc(C(=O)NCC(C)C)no2)cc1,–,72,–,–,–,–,–,–,77,–
O=C(Nc1cccc2ccccc12)ON=C1CCCCC1,·,–,–,·,·,·,·,·,·,·
N=c1c2c(-c3ccccc3)c(-c3ccccc3)n(Cc3ccccc3)c2ncn1CCCn1ccnc1,–,61,–,–,–,–,49,15,–,–
CN(C)CCNc1ncnc2c1ncn2[C@H]1CN(CCc2ccccc2)C[C@@H](CO)O1,·,58,–,·,·,·,48,–,–,–
Cc1ccc(C(=O)NC2CCN(Cc3ccccc3)CC2)cc1S(=O)(=O)N1CCOCC1,–,–,–,–,–,·,·,·,·,·
N/C(=N/OC(=O)c1cccc([N+](=O)[O-])c1)c1cccc([N+](=O)[O-])c1,–,–,–,–,–,–,·,·,·,·
